Measured values pooled from the literature.
Target: Serine/threonine-protein kinase MAK (MAK, Homo sapiens, UniProt P20794)
Sequence (P20794 1-623, as in one of the studies): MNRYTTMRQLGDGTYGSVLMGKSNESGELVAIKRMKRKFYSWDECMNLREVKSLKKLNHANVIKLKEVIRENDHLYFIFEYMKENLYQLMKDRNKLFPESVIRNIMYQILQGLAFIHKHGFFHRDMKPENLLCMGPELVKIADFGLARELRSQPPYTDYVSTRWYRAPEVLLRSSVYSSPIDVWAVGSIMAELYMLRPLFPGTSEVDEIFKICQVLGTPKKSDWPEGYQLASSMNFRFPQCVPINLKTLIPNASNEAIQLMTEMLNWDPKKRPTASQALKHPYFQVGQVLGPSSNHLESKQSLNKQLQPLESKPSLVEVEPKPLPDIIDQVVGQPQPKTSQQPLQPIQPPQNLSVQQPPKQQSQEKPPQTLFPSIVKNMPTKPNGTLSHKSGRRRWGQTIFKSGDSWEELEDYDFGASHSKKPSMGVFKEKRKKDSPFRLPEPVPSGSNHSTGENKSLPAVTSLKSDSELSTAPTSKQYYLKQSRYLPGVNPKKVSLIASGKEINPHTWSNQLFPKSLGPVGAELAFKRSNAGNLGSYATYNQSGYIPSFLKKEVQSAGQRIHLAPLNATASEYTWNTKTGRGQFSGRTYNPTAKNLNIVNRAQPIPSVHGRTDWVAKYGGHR

SMILES	assay	setting	remaining binding
N[C@@H]1CCN(c2nccc(-c3cnn4ncccc34)n2)C1	binding	1 µM	100%
FC(F)(F)Oc1cccc(-c2cnc3ccc(-c4ccncc4)nn23)c1	cell-free assay, competition with immobilised ligand	5 µM	99%
O=C(NCCCN1CCOCC1)c1ccc(Nc2ncc(Cl)c(-c3ccc(Cl)s3)n2)cc1	binding, competition with immobilised ligand	1 µM	100%
COc1cnc(Nc2cccc(S(N)(=O)=O)c2)nc1N1CCN(c2ccccc2)C(=O)C1	binding, competition with immobilised ligand	1 µM	96%
C[C@@H]1CCN(c2nccc(-c3cnn4ncccc34)n2)C1	binding	1 µM	97%
CCC(=O)N[C@H]1CC[C@@H](C(=O)N(C)c2ccc(-c3nc4ccccc4o3)cc2)C1	cell-free assay, competition with immobilised ligand	1 µM	85%
Nc1ncc2c(n1)-c1c([nH]c3ccc(C#CC4CC4)cc13)CCCC2	binding, competition with immobilised ligand	1 µM	100%
O=C(c1ccc(Nc2ncc(Cl)c(-c3cc4ccccc4s3)n2)cc1)N1CCC(N2CCCC2)CC1	binding, competition with immobilised ligand	1 µM	100%
O=C1CCc2cc(Nc3cc(OC4CCOCC4)c([N+](=O)[O-])cc3Cl)ccc2N1	cell-free assay, competition with immobilised ligand	1 µM	100%
CN(CCCC(F)(F)F)c1nccc(-c2cnn3ncccc23)n1	binding	1 µM	100%
CO[C@H]1CC[C@H](CNc2ccc(S(=O)(=O)NC(=O)c3ccc(N4CCN(CC5=C(c6ccc(Cl)cc6)CC(C)(C)CC5)CC4)cc3Oc3cnc4[nH]ccc4c3)cc2[N+](=O)[O-])CC1	cell-free assay, competition with immobilised ligand	1 µM	90%
C[C@@H](c1ccc(-n2cnc3c(N)ncnc32)cc1)N1CCc2nn(C)c(Cc3ccccc3)c2C1=O	binding, competition with immobilised ligand	0.1 µM	82%
F[C@@H]1CCN(c2nccc(-c3cnn4ncccc34)n2)C1	binding	1 µM	86%
Cn1nc(C(=O)NCc2ccc(C(=O)O)cc2)cc1-c1ccc2[nH]ccc2c1	cell-free assay, competition with immobilised ligand	0.1 µM	92%
C=CC(=O)N1CCC(C(=O)NCC(=O)N2CCN(c3nc(-c4cnc(N)nc4C(F)F)nc(N4CCOCC4)n3)CC2)CC1	binding, competition with immobilised ligand	1 µM	100%
O=C(Nc1c[nH]nc1C(=O)NC1CCNCC1)c1cc(F)cc(F)c1	binding, competition with immobilised ligand	1 µM	78%
O=C(Nc1cccnn1)N1CCC(=Cc2cccc(Oc3ccc(C(F)(F)F)cn3)c2)CC1	cell-free assay, competition with immobilised ligand	1 µM	100%
CN(C)c1nccc(-c2cnc3ncccn23)n1	binding	1 µM	100%
CS(=O)(=O)N1CCCC(NC(=O)[C@H](CCC2CCCCC2)NC(=O)c2ccc(CNC(=O)c3cnc4ccccn34)cc2)C1 (stereo partly shown)	cell-free assay, competition with immobilised ligand	0.1 µM	100%
Cc1cnn2ncc(-c3ccnc(N(C)C)n3)c2c1	binding	1 µM	46%
O=C(N1CCS(=O)(=O)CC1)N1C[C@H](c2ccc(OC(F)(F)F)cc2)C[C@H](c2nc(C3CC3)no2)C1	binding, competition with immobilised ligand	1 µM	100%
O=C(c1ccc(Nc2ncc(Cl)c(-c3ccc(Cl)s3)n2)cc1)N1CCC(N2CCCC2)CC1	binding, competition with immobilised ligand	1 µM	85%
